NRP1-CendR mod: modulators of CendR peptide binding to NRP-1, primary screen, biochemical, fluorescence polarization, uHTS; inhibition, % at 25 µM; FAM-RPARPAR peptide binding to NRP-1; hit rate 0.85% among 360,000; Neuropilin-1 (Homo sapiens), O14786;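 active = inhibition or corrected inhibition above about 18%, plus a signal ratio from 0.5 to 1.5, limit read from the data, passing the limit was not always enough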
SENP1 FRET inh: human SENP1 catalytic domain inhibitors, primary screen, biochemical, FRET, uHTS; Sentrin-specific protease 1 (Homo sapiens), Q9P0U3; recombinant SENP1 catalytic domain, CyPet-SUMO1-YPet FRET cleavage; inhibition, % at 10 µM; hit rate 0.21% among 360,000;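 active = inhibition at least 30% at 10 µM, raw YFP signal under a set limit, fluorescence ratio 0.5 to 1.5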
Target sequence (Q9P0U3 419-644 limits assumed): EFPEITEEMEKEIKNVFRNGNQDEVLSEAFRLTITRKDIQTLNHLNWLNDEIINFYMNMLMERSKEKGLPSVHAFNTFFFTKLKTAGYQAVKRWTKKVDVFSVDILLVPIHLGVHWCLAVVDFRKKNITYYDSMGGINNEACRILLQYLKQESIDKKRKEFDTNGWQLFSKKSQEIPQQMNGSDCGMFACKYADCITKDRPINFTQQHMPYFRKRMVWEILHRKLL
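material = recombinant human SENP1 catalytic domain, His6-tagged | quantity = 20 pM enzyme | reagent = 25 nM SUMO1 FRET substrate | compound dosing = 10 µM single point, 0.5% DMSO | timing = 50 min enzyme reaction, room temperature, light-protected | detection = FRET, CFP and YFP emission | control set = no-enzyme low, enzyme-DMSO high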
SENP8 block-1: human SENP8 protease inhibitors, primary screen, biochemical, fluorescence, Nedd8 protein substrate, uHTS; Sentrin-specific protease 8 (Homo sapiens), Q96LD8; recombinant SENP8; inhibition, % at 20 µM; hit rate 0.64% among 360,000; AID 602440, 2012; in the data active = inhibition mostly above about 40%, no sharp cut-off; inactive = mostly below about 27%
Target sequence (Q96LD8 whole entry, looked up): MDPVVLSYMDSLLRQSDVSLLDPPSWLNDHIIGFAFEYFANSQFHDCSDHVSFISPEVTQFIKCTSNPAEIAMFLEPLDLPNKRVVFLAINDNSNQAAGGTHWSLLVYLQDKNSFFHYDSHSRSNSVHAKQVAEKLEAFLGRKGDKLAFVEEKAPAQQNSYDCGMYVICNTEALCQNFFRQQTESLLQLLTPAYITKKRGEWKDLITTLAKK
SENP6 inh: SENP6 protease inhibitors, primary screen, biochemical, luminescence, uHTS. inhibition, % at 10 µM. Sentrin-specific protease 6 (Homo sapiens), Q9GZR1. Recombinant SENP6 catalytic domain, aminoluciferin luminescence. hit rate 1.8% among 330,000;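 active = inhibition above about 50% at the single tested dose, limit read from the data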
SENP8 block-2: SENP8 protease inhibitors, primary screen, biochemical, luminescence; hit rate 1.2% among 330,000; purified SENP8, Z-RLRGG-aminoluciferin cleavage; Sentrin-specific protease 8 (Homo sapiens), Q96LD8; inhibition, % at 10 µM; in the data active = inhibition above about 50%
SENP7 block: SENP7 protease inhibitors, primary screen, biochemical, luminescence, uHTS; recombinant SENP7, Z-RLRGG-aminoluciferin luminescence, 40 min; inhibition, % at 5 µM; hit rate 1.5% among 330,000; AID 434973, 2010;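 active = inhibition above about 50% at the single test dose, limit read from the data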
Of the large screens only hits and unclear results are named; the others gave an inactive call. This is a sample that favours compounds with a hit; in the whole collection about 3.3% have one here.

COc1ccc2nc(NC(=O)CN3CCN(C)CC3)sc2c1	none
O=C1C(C=NCc2ccncc2)=C(O)c2ccccc21	none
CN(Cc1cnn(C)c1)Cc1nc(Cc2ccccc2Cl)no1	none
CCN(CC)CCCNC(=O)C1c2ccccc2C(=O)N1Cc1ccc(C)cc1 (stereo unspecified)	NRP1-CendR mod 18.8
Cc1cc(N=Nc2ccccc2C(=O)O)c(C)c(C)c1O	SENP1 FRET inh 33.3
CN(C)c1cccc(C(=O)Nc2cccc(F)c2)c1	none
O=C1c2ccccc2C(=O)c2c1oc(C(F)(F)F)c2C(=O)c1ccccc1	SENP8 block-1 72.8, SENP6 inh 77.3, SENP8 block-2 59.2
Cc1ccc2nsnc2c1NC(=O)c1ccc([N+](=O)[O-])cc1	none
C/C(=N\Nc1cccc2cccnc12)c1ccccn1	SENP6 inh 72.2, SENP8 block-2 88.9, SENP7 block 92.4
Cc1n[nH]c(C)c1S(=O)(=O)N1CCOCC1	NRP1-CendR mod 27
CC(=O)NC(c1cccc(F)c1)c1nc(-c2cccc(C(F)(F)F)c2)cs1 (stereo unspecified)	NRP1-CendR mod 25 (no result: SENP6 inh, SENP8 block-2, SENP7 block)
O=C(COc1cc(Cl)c(Cl)cc1Cl)Nc1cccc(O)c1	SENP7 block 63
C/C(=N\NC(=O)c1cc2ccccc2cc1O)c1ccccn1	SENP6 inh 94.6, SENP8 block-2 89.1, SENP7 block 71.7
CCOc1ccc(OCCCC(=O)N(CC)CC(=O)Nc2c(F)cccc2F)cc1	none
CN(Cc1nc2ccccc2c(=O)[nH]1)C(=O)COc1ccccc1Cc1ccccc1	NRP1-CendR mod 30.8
Cc1ccc(N2C(=O)C(Cl)=C(NCc3ccccc3)C2=O)c(C)c1	NRP1-CendR mod 20.9
Fc1ccc(N/N=C/c2ccncc2)c(F)c1	SENP6 inh 58.5
O=C(Nc1ccc(S(=O)(=O)NC2=NCCCCC2)cc1)c1cccc(OC(F)F)c1	none (no result: SENP6 inh, SENP8 block-2, SENP7 block)
CC1(C(=O)NCc2ccccc2)CSCC(=O)N1CCOc1ccccc1 (stereo unspecified)	none (no result: SENP6 inh, SENP8 block-2, SENP7 block)
COc1ccc(-c2nc3c4ccccc4ccn3c2Cc2ccsc2)cc1OC	none (no result: SENP6 inh, SENP8 block-2, SENP7 block)
O=C(N/N=C/c1ccc([N+](=O)[O-])o1)C(=O)Nc1ccc(C(=O)O)cc1	none
O=C1C=C(N2CCOCC2)c2ccccc2C1=O	SENP6 inh 90, SENP8 block-2 94, SENP7 block 90
Cc1ccc(NS(=O)(=O)Cc2ccccc2)nc1	NRP1-CendR mod 26
OCCCCCCNc1ccc(CCO)cc1	none (no result: SENP6 inh, SENP8 block-2, SENP7 block)
CC(C)(C)OC(=O)[C@H](Cc1ccccc1)NC(=O)c1nc[nH]c1C(=O)NC1CCNCC1	none
CCc1nc2c(OCc3ccc(F)c(F)c3)cccn2c1N(C)C(=O)c1ccc(C)cc1	none (no result: SENP6 inh, SENP8 block-2, SENP7 block)
Clc1cc(Cl)c2nc(N3CCCC3)sc2c1	none
CCCCCn1c(=O)[nH]c2cc(C(=O)NCCCN3CCC(C)CC3)ccc2c1=O	NRP1-CendR mod 28
Cc1[nH]c2ccc(C(=O)OCCN(C)C)cc2c1C	none
NC(=S)NNC(=S)Nc1ccccc1	NRP1-CendR mod 39.4
NC(=O)C1CCCN1 (stereo unspecified)	NRP1-CendR mod 21.9
CCOC(=O)C(C(=O)OCC)c1cc(Br)c2noc3c2c1C(=O)c1ccccc1-3	SENP8 block-1 87, SENP6 inh 65

Compound activity from PubChem.
